Test results reported in ChEMBL document CHEMBL4033785, “Increased Potency and Selectivity for Group III Metabotropic Glutamate Receptor Agonists Binding at Dual sites” (J Med Chem, 2018).
Active and inactive are the calls of the source. The calls are words filed in the database; no cut-off is given here.

What was measured:
Homo sapiens [1] = species on record: Homo sapiens; experiment: (§1) Selectivity ratio of EC50 for mGlu8 (unknown origin) expressed in HEK293 cells coexpressing chimeric Gq/i protein assessed as [3H]inositol phosphate accumulation to EC50 for mGlu4 (unknown origin) expressed in HEK293 cells coexpressing chimeric Gq/i protein assessed as [3H]inositol phosphate accumulation; type: cell-based
Summary of the method: (§2)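 Ratio of mGlu8 EC50 to mGlu4 EC50, both from the same functional assay. Both receptors were co-expressed in HEK293 cells with chimeric G-protein and EAAT3 and read by 3H-IP accumulation or by Fluo-4 Ca2+ release.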

[2] = target: Metabotropic glutamate receptor 4 (Homo sapiens, UniProt Q14833); experiment: Agonist activity at mGlu4 (unknown origin) expressed in HEK293 cells coexpressing chimeric Gq/i protein assessed as increase in intracellular calcium accumulation by Fluo-4 AM dye based fluorescence assay; type: functional, cell-based
[3] = target: T1, Metabotropic glutamate receptor 7 (Homo sapiens, UniProt Q14831); experiment: Agonist activity at mGlu7 (unknown origin) expressed in HEK293 cells coexpressing chimeric Gq/i protein assessed as increase in intracellular calcium accumulation by Fluo-4 AM dye based fluorescence assay; type: functional, cell-based
Homo sapiens [4] = species on record: Homo sapiens; experiment: as §1, with “increase in intracellular calcium” for “[3H]inositol phosphate”; type: cell-based; summary of the method: as §2
[5] = target: T2, Metabotropic glutamate receptor 6 (Homo sapiens, UniProt O15303); experiment: Agonist activity at mGlu6 (unknown origin) expressed in HEK293 cells coexpressing chimeric Gq/i protein assessed as [3H]inositol phosphate accumulation after 30 mins by scintillation and luminescence counting method; type: functional, cell-based
Summary of the method: (§3)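 Receptor transiently co-expressed in HEK293 cells (electroporation) with chimeric G-protein and glutamate transporter EAAT3. Cells labelled overnight with 3H-myoinositol, stimulated with agonist 30 min, lysed 1 h in cold 0.1 M formic acid. 3H-IP isolated on Dowex ion exchange and counted. IP expressed relative to IP plus membrane radioactivity. Points in triplicate; EC50 from Hill-equation fit.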

[6] = target: T3, Metabotropic glutamate receptor 8 (Homo sapiens, UniProt O00222); experiment: Agonist activity at mGlu8 (unknown origin) expressed in HEK293 cells coexpressing chimeric Gq/i protein assessed as increase in intracellular calcium accumulation by Fluo-4 AM dye based fluorescence assay; type: functional, cell-based
[7] = target: T3, Metabotropic glutamate receptor 8; experiment: Agonist activity at mGlu8 (unknown origin) expressed in HEK293 cells coexpressing chimeric Gq/i protein assessed as [3H]inositol phosphate accumulation after 30 mins by scintillation and luminescence counting method; type: functional, cell-based; summary of the method: as §3
[8] = target: T2, Metabotropic glutamate receptor 6; experiment: Agonist activity at mGlu6 (unknown origin) expressed in HEK293 cells coexpressing chimeric Gq/i protein assessed as increase in intracellular calcium accumulation by Fluo-4 AM dye based fluorescence assay; type: functional, cell-based
Homo sapiens [9] = species on record: Homo sapiens; experiment: Selectivity ratio of EC50 for mGlu8 (unknown origin) expressed in HEK293 cells coexpressing chimeric Gq/i protein assessed as [3H]inositol phosphate accumulation to EC50 for mGlu4 (unknown origin) expressed in HEK293 cells coexpressing chimeric Gq/i protein assessed as increase in intracellular calcium accumulation; type: cell-based
[10] = target: Ionotropic glutamate receptor NMDA1/2B (Rattus norvegicus, UniProt P35439+Q01097); experiment: Antagonist activity at rat GluN1a/mouse GluN2B receptors expressed in Xenopus laevis oocytes assessed as inhibition of L-glutamate/[…] induced current amplitude at holding potential of -60 mV by […]; type: cell-based
[11] = target: Metabotropic glutamate receptor 4 (Mus musculus, UniProt Q68EF4); experiment: Agonist activity at mGlu4 in C57/Bl6 mouse GP neurons assessed as inhibition of striatopallidal GABAergic inhibitory postsynaptic current amplitude by whole cell patch clamp assay
[12] = target: Metabotropic glutamate receptor 4 (Rattus norvegicus) (UniProt P31423); experiment: (§4) Agonist activity at mGlu4 assessed as decrease in PF-induced presynaptic calcium amplitude in rat coronal slices by Fluo-4FF-AM dye based fluorescence assay; type: functional
Summary of the method: (§5)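 Coronal cerebellar slices (250 μm) from 18−29-day-old rats. Parallel fibers loaded by focal Fluo-4FF-AM (100 μM); recording at least 45 min later at 28−30 °C. Excitation 485 nm, emission 530 nm, photometer in a 20×50 μm window over the molecular layer. ΔF/F bleach-corrected. Agonist bath-applied from a 40 mM water stock; EC50 and Hill coefficient fitted.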

[13] = target: Metabotropic glutamate receptor 4 (Rattus norvegicus, UniProt P31423); experiment: as §4; type: functional; summary of the method: as §5
[14] = target: Metabotropic glutamate receptor 4 (Mus musculus) (UniProt Q68EF4); experiment: Agonist activity at mGlu4 in C57/Bl6 mouse GP neurons assessed as inhibition of striatopallidal GABAergic inhibitory postsynaptic current amplitude at 3 uM by whole cell patch clamp assay relative to control
[15] = target: Metabotropic glutamate receptor 4 (Rattus norvegicus) (UniProt P31423); experiment: Agonist activity at mGlu4 in rat purkinje cells assessed as increase in mean paired-pulse facilitation at 100 uM treated for 5 mins by whole cell patch clamp assay relative to control; type: cell-based
Summary of the method: (§6)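 Sagittal cerebellar vermis slices (250 μm) from 18−29-day-old rats. Purkinje cells whole-cell clamped at 28−30 °C. Parallel-fiber EPSCs evoked by paired stimuli 40 ms apart; PPF taken as second/first amplitude, averaged per cell. Agonist bath-applied 5 min from a 40 mM water stock. EC50 and Hill coefficient fitted across independent experiments.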

[16] = target: Metabotropic glutamate receptor 4 (Rattus norvegicus) (UniProt P31423); experiment: Agonist activity at mGlu4 assessed as decrease in PF-induced presynaptic calcium amplitude in rat coronal slices at 100 uM by Fluo-4FF-AM dye based fluorescence assay relative to control; type: functional; set-up: scale not given: the % may be the effect or the level left; summary of the method: as §5
[17] = target: Metabotropic glutamate receptor 4 (Rattus norvegicus) (UniProt P31423); experiment: Agonist activity at mGlu4 in rat purkinje cells assessed as mean decrease in parallel fiber-induced excitary postsynaptic currents amplitude for first response treated for 5 mins by whole cell patch clamp assay; type: cell-based; summary of the method: as §6
[18] = target: Glutamate NMDA receptor; Grin1/Grin2a (Rattus norvegicus, UniProt P35439+Q00959); experiment: Antagonist activity at rat GluN1a/GluN2A receptors expressed in Xenopus laevis oocytes assessed as inhibition of L-glutamate/[…] induced current amplitude at holding potential of -60 mV by […]; type: cell-based
[19] = target: Metabotropic glutamate receptor 4 (Rattus norvegicus) (UniProt P31423); experiment: Agonist activity at mGlu4 in rat purkinje cells assessed as mean decrease in parallel fiber-induced excitary postsynaptic currents amplitude for first response at 100 uM treated for 5 mins by whole cell patch clamp assay relative to control; type: cell-based; set-up: scale not given: the % may be the effect or the level left; summary of the method: as §6
[20] = target: Metabotropic glutamate receptor 4 (Rattus norvegicus) (UniProt P31423); experiment: Agonist activity at mGlu4 in rat purkinje cells assessed as mean decrease in parallel fiber-induced excitary postsynaptic currents amplitude for second response at 100 uM treated for 5 mins by whole cell patch clamp assay relative to control; type: cell-based; set-up: scale not given: the % may be the effect or the level left; summary of the method: as §6
[21] = target: T1, Metabotropic glutamate receptor 7; experiment: Agonist activity at mGlu7 (unknown origin) expressed in HEK293 cells coexpressing chimeric Gq/i protein assessed as increase in intracellular calcium accumulation at 300 uM by Fluo-4 AM dye based fluorescence assay; type: functional, cell-based
[22] = target: T1, Metabotropic glutamate receptor 7; experiment: Agonist activity at mGlu7 (unknown origin) expressed in HEK293 cells coexpressing chimeric Gq/i protein assessed as [3H]inositol phosphate accumulation after 30 mins by scintillation and luminescence counting method; type: functional, cell-based; summary of the method: as §3

T2 sequence (O15303 whole entry): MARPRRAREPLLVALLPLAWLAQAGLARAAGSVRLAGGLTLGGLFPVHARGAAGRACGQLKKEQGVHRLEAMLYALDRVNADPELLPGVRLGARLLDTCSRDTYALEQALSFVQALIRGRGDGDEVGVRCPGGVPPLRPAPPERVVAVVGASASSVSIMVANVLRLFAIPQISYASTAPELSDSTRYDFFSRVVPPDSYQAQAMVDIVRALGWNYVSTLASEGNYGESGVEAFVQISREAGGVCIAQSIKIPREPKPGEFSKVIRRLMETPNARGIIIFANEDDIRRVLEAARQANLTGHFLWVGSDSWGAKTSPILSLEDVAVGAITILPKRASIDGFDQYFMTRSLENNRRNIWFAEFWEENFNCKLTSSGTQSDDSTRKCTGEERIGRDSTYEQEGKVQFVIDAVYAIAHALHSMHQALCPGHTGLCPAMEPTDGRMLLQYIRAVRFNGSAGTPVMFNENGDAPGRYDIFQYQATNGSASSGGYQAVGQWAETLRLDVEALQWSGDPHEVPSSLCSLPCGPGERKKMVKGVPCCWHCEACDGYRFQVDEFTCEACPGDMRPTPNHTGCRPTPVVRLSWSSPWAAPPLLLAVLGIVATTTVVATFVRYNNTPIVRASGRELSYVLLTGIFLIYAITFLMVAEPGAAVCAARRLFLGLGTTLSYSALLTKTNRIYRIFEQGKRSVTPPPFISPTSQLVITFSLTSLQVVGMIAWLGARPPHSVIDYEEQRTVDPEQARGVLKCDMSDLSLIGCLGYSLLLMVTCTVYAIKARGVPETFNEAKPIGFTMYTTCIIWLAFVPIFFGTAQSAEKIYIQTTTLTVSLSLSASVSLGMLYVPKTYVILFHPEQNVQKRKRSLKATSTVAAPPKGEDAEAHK
Sequence of Metabotropic glutamate receptor 4 (Homo sapiens, UniProt Q14833) (Q14833 whole entry): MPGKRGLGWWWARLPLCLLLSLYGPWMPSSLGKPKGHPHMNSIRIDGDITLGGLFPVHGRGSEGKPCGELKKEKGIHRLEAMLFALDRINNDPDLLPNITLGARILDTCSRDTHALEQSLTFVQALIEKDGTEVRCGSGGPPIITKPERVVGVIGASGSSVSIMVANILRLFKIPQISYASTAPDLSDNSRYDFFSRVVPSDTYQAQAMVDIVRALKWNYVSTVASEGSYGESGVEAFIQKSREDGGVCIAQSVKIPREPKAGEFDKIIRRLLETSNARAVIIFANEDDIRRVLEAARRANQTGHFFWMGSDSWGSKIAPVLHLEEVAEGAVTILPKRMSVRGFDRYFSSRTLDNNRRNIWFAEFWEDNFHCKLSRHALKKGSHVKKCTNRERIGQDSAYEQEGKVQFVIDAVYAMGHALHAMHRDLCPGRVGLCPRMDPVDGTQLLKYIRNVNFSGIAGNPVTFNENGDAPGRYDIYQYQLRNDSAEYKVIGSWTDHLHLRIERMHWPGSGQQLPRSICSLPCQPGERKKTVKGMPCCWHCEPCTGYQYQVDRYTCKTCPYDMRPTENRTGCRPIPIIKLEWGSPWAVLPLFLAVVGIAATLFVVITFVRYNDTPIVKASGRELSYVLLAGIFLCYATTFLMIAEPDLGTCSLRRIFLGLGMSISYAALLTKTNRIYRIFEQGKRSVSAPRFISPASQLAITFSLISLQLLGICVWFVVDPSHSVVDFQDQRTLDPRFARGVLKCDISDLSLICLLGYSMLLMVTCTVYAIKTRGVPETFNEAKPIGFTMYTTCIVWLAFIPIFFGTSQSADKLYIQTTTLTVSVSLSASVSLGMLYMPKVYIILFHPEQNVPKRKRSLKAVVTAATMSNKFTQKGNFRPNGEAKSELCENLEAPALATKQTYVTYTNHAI
T3 sequence (O00222 whole entry): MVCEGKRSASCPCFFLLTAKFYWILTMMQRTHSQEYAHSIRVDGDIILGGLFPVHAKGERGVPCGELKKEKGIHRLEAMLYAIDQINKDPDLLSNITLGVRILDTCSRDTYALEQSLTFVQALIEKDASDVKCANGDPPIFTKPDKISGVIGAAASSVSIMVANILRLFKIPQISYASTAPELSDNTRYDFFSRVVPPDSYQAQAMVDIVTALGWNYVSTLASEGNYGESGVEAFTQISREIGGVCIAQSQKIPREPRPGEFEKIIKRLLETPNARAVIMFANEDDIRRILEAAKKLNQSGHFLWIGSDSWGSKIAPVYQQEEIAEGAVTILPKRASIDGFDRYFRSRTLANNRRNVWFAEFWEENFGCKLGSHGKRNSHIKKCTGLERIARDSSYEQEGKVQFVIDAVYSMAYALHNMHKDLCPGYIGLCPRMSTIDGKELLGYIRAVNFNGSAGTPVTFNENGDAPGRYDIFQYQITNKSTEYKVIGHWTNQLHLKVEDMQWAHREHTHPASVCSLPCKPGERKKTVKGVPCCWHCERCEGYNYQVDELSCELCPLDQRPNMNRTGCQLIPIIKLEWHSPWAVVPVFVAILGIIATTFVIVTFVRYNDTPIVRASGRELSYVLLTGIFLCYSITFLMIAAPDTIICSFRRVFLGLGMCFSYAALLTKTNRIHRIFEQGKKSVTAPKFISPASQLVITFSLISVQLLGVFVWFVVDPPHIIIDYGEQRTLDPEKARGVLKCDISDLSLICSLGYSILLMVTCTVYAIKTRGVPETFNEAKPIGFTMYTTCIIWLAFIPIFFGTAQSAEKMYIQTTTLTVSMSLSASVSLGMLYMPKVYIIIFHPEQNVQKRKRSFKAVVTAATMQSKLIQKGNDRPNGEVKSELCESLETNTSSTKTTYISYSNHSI
T1 sequence (Q14831 whole entry): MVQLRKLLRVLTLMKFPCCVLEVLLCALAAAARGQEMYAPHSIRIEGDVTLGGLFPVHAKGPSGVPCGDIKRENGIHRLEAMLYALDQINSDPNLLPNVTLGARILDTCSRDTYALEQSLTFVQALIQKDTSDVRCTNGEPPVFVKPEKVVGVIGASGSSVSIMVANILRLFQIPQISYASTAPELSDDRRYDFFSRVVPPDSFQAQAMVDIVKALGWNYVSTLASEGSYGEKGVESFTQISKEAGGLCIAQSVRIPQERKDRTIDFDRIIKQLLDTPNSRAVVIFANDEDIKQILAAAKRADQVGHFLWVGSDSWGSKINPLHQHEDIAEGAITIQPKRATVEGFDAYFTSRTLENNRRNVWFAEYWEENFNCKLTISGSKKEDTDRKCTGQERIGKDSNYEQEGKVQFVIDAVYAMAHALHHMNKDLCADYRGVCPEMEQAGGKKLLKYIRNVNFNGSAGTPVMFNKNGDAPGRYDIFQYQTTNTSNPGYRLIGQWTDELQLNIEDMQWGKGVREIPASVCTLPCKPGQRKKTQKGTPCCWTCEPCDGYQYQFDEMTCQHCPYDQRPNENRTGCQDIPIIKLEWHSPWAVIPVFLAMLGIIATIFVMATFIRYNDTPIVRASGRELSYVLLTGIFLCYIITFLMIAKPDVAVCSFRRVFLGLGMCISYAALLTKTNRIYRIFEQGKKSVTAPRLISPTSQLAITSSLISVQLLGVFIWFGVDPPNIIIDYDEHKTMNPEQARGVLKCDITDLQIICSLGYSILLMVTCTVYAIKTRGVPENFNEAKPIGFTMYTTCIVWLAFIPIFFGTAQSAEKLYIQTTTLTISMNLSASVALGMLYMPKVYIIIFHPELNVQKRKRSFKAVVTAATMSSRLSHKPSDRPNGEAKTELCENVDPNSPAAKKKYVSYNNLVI
Sequence of Metabotropic glutamate receptor 4 (Rattus norvegicus) (P31423 whole entry): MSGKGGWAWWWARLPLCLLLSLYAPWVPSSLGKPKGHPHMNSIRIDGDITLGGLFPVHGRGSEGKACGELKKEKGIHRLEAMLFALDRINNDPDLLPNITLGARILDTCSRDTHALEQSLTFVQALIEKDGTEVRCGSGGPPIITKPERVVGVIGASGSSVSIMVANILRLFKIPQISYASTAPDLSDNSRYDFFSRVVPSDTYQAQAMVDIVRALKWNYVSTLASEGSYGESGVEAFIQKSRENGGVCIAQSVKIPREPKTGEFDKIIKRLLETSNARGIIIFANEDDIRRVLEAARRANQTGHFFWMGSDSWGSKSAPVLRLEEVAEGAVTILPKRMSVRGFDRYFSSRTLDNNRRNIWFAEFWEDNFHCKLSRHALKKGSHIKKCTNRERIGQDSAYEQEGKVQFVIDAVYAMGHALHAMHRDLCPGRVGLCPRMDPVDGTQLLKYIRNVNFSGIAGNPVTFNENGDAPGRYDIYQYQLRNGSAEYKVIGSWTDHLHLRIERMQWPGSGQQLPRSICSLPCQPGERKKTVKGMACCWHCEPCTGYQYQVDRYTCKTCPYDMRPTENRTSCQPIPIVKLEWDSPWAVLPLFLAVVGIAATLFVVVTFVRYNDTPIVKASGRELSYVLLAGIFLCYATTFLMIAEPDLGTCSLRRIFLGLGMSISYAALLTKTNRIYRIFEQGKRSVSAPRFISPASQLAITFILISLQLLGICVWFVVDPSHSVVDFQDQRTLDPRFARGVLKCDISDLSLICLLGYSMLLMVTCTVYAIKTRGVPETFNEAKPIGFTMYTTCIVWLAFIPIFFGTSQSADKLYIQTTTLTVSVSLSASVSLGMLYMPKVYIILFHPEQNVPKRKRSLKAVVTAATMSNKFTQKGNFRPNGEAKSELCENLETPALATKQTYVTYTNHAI
Sequence of Metabotropic glutamate receptor 4 (Mus musculus, UniProt Q68EF4) (Q68EF4 whole entry): as the sequence (P31423 whole entry) above, with A24G, P25S, G280A, M339T, L482R, I705V, G713C, T895A counted along it
Sequence of Metabotropic glutamate receptor 4 (Mus musculus) (Q68EF4 whole entry): as the sequence (P31423 whole entry) above, with A24G, P25S, G280A, M339T, L482R, I705V, G713C, T895A counted along it
Sequence of Metabotropic glutamate receptor 4 (Rattus norvegicus, UniProt P31423) (P31423 whole entry): as the sequence (P31423 whole entry) above

| SMILES | Ratio EC50 (Homo sapiens [1]) | EC50 [2] [µM] | EC50 [3] [µM] | Ratio EC50 (Homo sapiens [4]) | EC50 [5] [µM] | EC50 [6] [µM] | EC50 [7] [µM] | EC50 [8] [µM] | further results |
| --- | --- | --- | --- | --- | --- | --- | --- | --- | --- |
| N[C@@H](CCP(=O)(O)C(O)c1ccc(F)c([N+](=O)[O-])c1)C(=O)O (some centres not stated) | 2.1 | 0.44 | > 100 | 1.5 | 25 | 0.66 | 1.3 | 4 |  |
| N[C@@H](CCP(=O)(O)C(O)c1cccnc1)C(=O)O (some centres not stated) |  | 30 |  |  |  |  | 36 |  | Ratio EC50 (Homo sapiens [9]): 1.2 |
| N[C@@H](CCP(=O)(O)C(O)c1ccc([N+](=O)[O-])cc1)C(=O)O (some centres not stated) | 1.4 | 0.64 | > 100 | 0.8 |  | 0.49 | 0.53 | 4.6 |  |
| N[C@@H](CCP(=O)(O)C(O)c1c(F)c(F)c(F)c(F)c1F)C(=O)O (some centres not stated) | 3.7 | 5.6 | > 100 | 1.4 |  | 7.6 | 18.5 | 30 |  |
| COc1cc(C(O)P(=O)(O)CC[C@H](N)C(=O)O)cc([N+](=O)[O-])c1O (mixture of isomers) |  | 0.9 |  |  |  | 19.4 |  |  | IC50 [10]: 2300 µM; EC50 [11]: 0.2 µM; Activity [12]: Dose-dependent effect; Imax [12]: 40%; EC50 [13]: 20 µM; Imax [14]: 40%; Activity [15]: 2.29 to 2.91%; Activity [16]: 12.5%; Activity [17]: Dose-dependent effect; IC50 [18]: 1100 µM; Activity [19]: 39.2%; Activity [20]: 26.4% |
| Nc1ncc(C(O)P(=O)(O)CC[C@H](N)C(=O)O)s1 (some centres not stated) |  | 15 |  | 1.9 |  | 28 |  | > 100 | Activity [21]: inactive |
| COc1cc(C(N)P(=O)(O)CC[C@H](N)C(=O)O)cc([N+](=O)[O-])c1O (some centres not stated) |  | 11.6 |  | 3 |  |  |  | > 100 | Activity [21]: inactive |
| N[C@@H](CCP(=O)(O)C(O)c1ccc(C(=O)O)cc1)C(=O)O (some centres not stated) | 18 |  |  |  | 31 |  | 141 |  | EC50 [22]: 169 µM |
| N[C@@H](CCP(=O)(O)C(O)c1ccc([N+](=O)[O-])o1)C(=O)O (some centres not stated) | 2.2 |  |  |  | 6.1 |  | 0.3 |  | EC50 [22]: 1970 µM |
| N[C@@H](CCP(=O)(O)C(O)c1ccc(C(F)(F)F)c([N+](=O)[O-])c1)C(=O)O (some centres not stated) |  | 0.44 | > 100 | 3.5 | 5.7 | 1.54 |  | 11.9 |  |
